Assay outcomes from PubChem BioAssay.
PRMT1 FP inh = PRMT1 methyltransferase inhibitors, primary screen, biochemical, fluorescence polarization | recombinant PRMT1, activity-based probe fluorescence polarization | 1.3% of 370,000 active | Protein arginine N-methyltransferase 1 (Homo sapiens), Q99873 | AID 652257, 2013 | inhibition, % at 2.79 µM;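 active means inhibition above about 21% made by adding two undisclosed values, limit read from the data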
Target sequence (Q99873 whole entry, looked up): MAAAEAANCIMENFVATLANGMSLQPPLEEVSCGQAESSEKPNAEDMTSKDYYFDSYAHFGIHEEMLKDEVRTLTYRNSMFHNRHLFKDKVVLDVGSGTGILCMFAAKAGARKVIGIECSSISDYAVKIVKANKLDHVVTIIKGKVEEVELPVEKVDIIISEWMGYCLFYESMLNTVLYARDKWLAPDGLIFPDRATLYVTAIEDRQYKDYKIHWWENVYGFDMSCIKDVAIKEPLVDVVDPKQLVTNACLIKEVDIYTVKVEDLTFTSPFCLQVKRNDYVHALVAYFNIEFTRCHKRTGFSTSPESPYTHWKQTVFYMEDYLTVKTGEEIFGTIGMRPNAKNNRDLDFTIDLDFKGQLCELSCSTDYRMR
SIAE primary = human SIAE inhibitors, primary screen, biochemical, fluorescence polarization, FP-Rh probe, 1536-well HTS; AID 1053197, 2014; inhibition, % at 9.66 µM; 0.69% of 370,000 active; SIAE FP-Rh probe binding;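 active means inhibition above a cutoff: mean of compounds within the control limits plus 3 SD of those, cut at about 17% in these data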;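 further: 0% = plate median of compound wells and 100% = probe without SIAE protein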
HTRA1 inh = HTRA1 serine protease inhibitors, primary screen, biochemical, fluorescence polarization, HTS | inhibition, % at 5.96 µM | recombinant HTRA1, FP-rhodamine activity-based probe | 0.5% of 340,000 active | AID 504803, 2011; in the data active means inhibition above about 36%;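 further: 0% = enzyme with DMSO and 100% = wells lacking enzyme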
rCAG RNA binder = binders of r(CAG) RNA repeats, primary screen, biochemical, fluorescence. r(CAG) RNA repeat, TO-PRO-1 dye displacement fluorescence. inhibition, % at 3 µM. 1.3% of 370,000 active. AID 651821, 2012;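 active means inhibition above the plate cutoff, the mean of all test compounds on that plate plus 3 SD, cut at about 35% in these data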;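 further: 0% = DMSO alone and 100% = 100 µM mitoxantrone as full dye displacement; higher means more dye released from RNA so lower well fluorescence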
ABHD4 inh = ABHD4 inhibitors, primary screen, biochemical, fluorescence polarization, mouse; (Lyso)-N-acylphosphatidylethanolamine lipase (Mus musculus), Q8VD66; purified mABHD4, FP-Rh probe fluorescence polarization; inhibition, % at 8.92 µM; 0.54% of 370,000 active;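 active means inhibition exceeding the mean over every tested compound plus 3 SD, cut at about 30% in these data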;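 further: 0% = plate median of compound wells and 100% = S159A mutant with DMSO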
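Assay system: Wild-type mouse ABHD4 protein | Medium: HEPES pH 7.0 buffer, 150 mM NaCl, 0.01% Pluronic F-127 | Incubation: Enzyme–compound pre-incubation 45 min, then probe 60 min, both 25 °C | Technique: Fluorescence polarization with parallel and perpendicular emission, 525/598 nm | Evaluation: % inhibition of FP-Rh probe binding versus controls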
TCR CD3 inh = inhibitors of human TCR-CD3 interaction, primary screen, biochemical, fluorescence, TAMRA-labeled TCR probe. T-cell receptor (TCR). inhibition, % at 9.4 µM. 0.37% of 360,000 active. AID 651800, 2012; in the data active means inhibition above about 19%;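 further: recombinant mutant TCR 2C K166C tagged with TAMRA read by polarization; 0% = receptor in buffer alone and 100% = receptor with positive control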
PRMT1 inh conf = PRMT1 methyltransferase inhibitors, confirmation, biochemical, fluorescence polarization, triplicate; shares compounds with PRMT1 FP inh; recombinant His-PRMT1, activity-based probe fluorescence polarization; inhibition, % at 2.79 µM; 42% of 3,300 active; AID 687036, 2013;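 active means mean inhibition across replicates above the hit cutoff derived for the earlier primary screen, cut at about 22% in these data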
Starred values were filed as active, the others as inactive; · = no result given. In the library only some 3.5% were active in any assay of this set; here they are far more common.

SMILES	PRMT1 FP inh	SIAE primary	HTRA1 inh	rCAG RNA binder	ABHD4 inh	TCR CD3 inh	PRMT1 inh conf
O=C(CCc1ccccc1)Nc1ccc(S(=O)(=O)Nc2nccs2)cc1	4	0	-1	21	0	-2	·
COC(=O)C[C@H]1CC[C@@H]2[C@@H](COc3ccc(NC(=O)c4ccno4)cc3C(=O)N2C)O1	3	-1	·	6	-2	·	·
Cc1ccc(-c2cc(-c3ccc(C)o3)nc(N)c2C#N)cc1	58*	-3	8	17	0	2	79*
COc1ccc(CN2C(=O)c3cccnc3C2=O)cc1S(=O)(=O)NCc1ccc(C)o1	41*	6	-1	-1	0	-4	-1
O=C1CC(N2CCOCC2)C(=O)N1c1ccccc1Cl (stereo unspecified)	26*	-6	8	2	-1	8	2
CCC1(c2ccc(F)cc2)NC(=O)N(CC(=O)N2c3ccccc3NC(=O)C2(C)C)C1=O (stereo unspecified)	-3	-1	-1	-4	1	-2	·
COc1ccc2[nH]cc(C(C)c3ccccc3O)c2c1 (stereo unspecified)	3	5	·	5	4	·	·
CCN1C(=O)/C(=C\c2ccncc2)SC1=Nc1ccc(C)c(C)c1	0	-2	3	-7	-1	3	·
O=C1CC(/C=C/c2ccccn2)=Nc2ccccc2N1	5	5	7	5	13	0	·
Cc1cc(C)n(CCc2nc(-c3ccco3)cs2)n1	40*	7	9	11	4	11	57*
O=C(Nc1ccccc1Oc1ccccc1)NC1CCCCN(Cc2ccc(Cl)cc2)C1=O (stereo unspecified)	0	-5	·	9	3	·	·
Cn1cccc1C(=O)OCC(=O)NCc1ccc2c(c1)OCO2	126*	8	-6	3	10	26*	3
CCC(C)C(=O)Nc1nc(C)c(-c2csc(Nc3cc(Cl)ccc3OC)n2)s1 (stereo unspecified)	3	3	-15	32	5	-16	·
COCCSc1ccccc1C(=O)Nc1cc(C)on1	26*	-4	8	0	6	-3	22*
CSCCCNc1nc(C)nc2c1nnn2Cc1ccccc1	-5	6	·	1	-5	·	·
COCCn1c(C)cc(C(=O)CSc2ccc3ccccc3n2)c1C	35*	14	-16	4	10	-4	-3
O=C(O)/C(=C\c1ccc(Cl)cc1)c1ccc(S(=O)(=O)N2CCCC2)s1	-1	3	-15	27	1	4	·
O=C(CCCCCn1c(SCc2ccncc2)nc2ccccc2c1=O)NCc1ccco1	46*	1	-9	-2	2	5	9
Cc1ccc(NC(=O)c2cc(NC(=O)C3CC=CCC3C(=O)O)ccc2N2CCOCC2)cc1 (stereo unspecified)	-1	5	-6	19	4	0	·
COc1ccc2nc(NC(=S)N(C)C)sc2c1	28*	-8	-6	7	0	5	-1
COc1ccc2[nH]c(S(=O)Cc3ncc(C)c(OC)c3C)nc2c1 (stereo unspecified)	34*	-1	-2	12	9	-5	-4
Cc1ccc(Nc2n[nH]c(=S)s2)c(C)c1	35*	9	-4	4	8	1	36*
COc1cc(C(=O)Nc2ccc(S(=O)(=O)Nc3onc(C)c3C)cc2)cc(OC)c1OC	1	2	-5	34	-6	-5	·
COc1ccc2ccccc2c1/C=N/NC(=O)c1ccccc1F	2	-5	-14	3	-5	-2	·
CC(C)(C)N1Cc2nnn(Cc3ccccc3)c2-c2ccccc2S1(=O)=O	2	-2	·	0	2	·	·
SMILES	PRMT1 FP inh	SIAE primary	HTRA1 inh	rCAG RNA binder	ABHD4 inh	TCR CD3 inh	PRMT1 inh conf
COc1ccccc1C(=O)N/C(=C/c1ccco1)C(=O)Nc1cccc(C(=O)O)c1	28*	4	-10	16	17	6	8
CCOc1ccc(N2C(=O)CC(NCCc3ccncc3)C2=O)cc1 (stereo unspecified)	58*	-2	7	1	0	-2	0
CCCCCOc1ccc(C(=O)CCN2CCOCC2)cc1	26*	-1	-1	-9	0	-3	2
CCC(=O)Nc1nc2ccc(S(C)(=O)=O)cc2s1	-1	9	1	1	0	-4	·
CC(COc1cccc(C(F)(F)F)c1)CN1CCC(C(O)(c2ccccc2)c2ccccc2)CC1 (stereo unspecified)	2	0	·	2	12	·	·
O=S1(=O)CC=C(CSC(=S)NC2CCS(=O)(=O)C2)C1 (stereo unspecified)	26*	-12	8	-1	-6	1	91*
Cc1cc(C)nc(SCC(=O)N/N=C/c2cccs2)n1	0	15	0	0	5	4	·
Cc1cc(=O)[nH]c(SCn2nnc3ccccc3c2=O)n1	31*	2	-6	2	-8	1	6
CC(=O)OCC1=C(C(=O)O)N2C(=O)C(NC(=O)COc3ccc(F)cc3)C2SC1 (stereo unspecified)	37*	1	-17	21	-2	6	48*
CS(=O)(=O)N1N=C(c2cccs2)CC1c1ccco1 (stereo unspecified)	41*	0	-5	7	2	-3	4
S=c1[nH]nc(COc2ccccc2)n1/N=C/C=C/c1ccco1	33*	8	·	21	15	3	1
COC(=O)CC1C(=O)NCCN1C(=O)CSc1nc2ccccc2s1 (stereo unspecified)	36*	5	1	5	-1	2	37*
